ChEMBL document CHEMBL1817572, “New, potent, selective, and short-acting peptidic V1a receptor agonists” (J Med Chem, 2011)
Bridge positions count the residues as written; N and C are the ends. Square brackets hold non-standard residues; d marks the D form. Peptide text beside a SMILES is read from it. Ala(2-furyl) = N[C@@H](Cc1ccco1)C(=O)O; Orn(iPr) = CC(C)NCCC[C@H](N)C(=O)O; 2Thi = N[C@@H](Cc1cccs1)C(=O)O; Aad = N[C@@H](CCCC(=O)O)C(=O)O; Cha = N[C@@H](CC1CCCCC1)C(=O)O; Orn = NCCC[C@H](N)C(=O)O; Dab = NCC[C@H](N)C(=O)O

Tests used:
Homo sapiens [1] = species: Homo sapiens; assay: Selectivity ratio of EC50 for human vasopressin V1b receptor to EC50 for human vasopressin V1a receptor
Vasopressin V1a receptor [2] = target: T1, Vasopressin V1a receptor (Homo sapiens, UniProt P37288); assay: Partial agonist activity at recombinant human vasopressin V1a receptor expressed in HEK293 cells by luciferase reporter gene assay; assay type: functional, cell-based
Method in brief: (§1)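 Same luciferase reporter systems (OT in stable CHO-K1, V1b in stable Flp-In-293, each with transient NFAT-luciferase; V1a in HEK293 with NFAT-luciferase, V2 in HEK293 with CRE-luciferase). Peptides added for 5 h at 37 °C two days post-transfection, luminescence read. Partial agonism means efficacy <70%.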
Target sequence in this assay (P37288 whole entry, looked up): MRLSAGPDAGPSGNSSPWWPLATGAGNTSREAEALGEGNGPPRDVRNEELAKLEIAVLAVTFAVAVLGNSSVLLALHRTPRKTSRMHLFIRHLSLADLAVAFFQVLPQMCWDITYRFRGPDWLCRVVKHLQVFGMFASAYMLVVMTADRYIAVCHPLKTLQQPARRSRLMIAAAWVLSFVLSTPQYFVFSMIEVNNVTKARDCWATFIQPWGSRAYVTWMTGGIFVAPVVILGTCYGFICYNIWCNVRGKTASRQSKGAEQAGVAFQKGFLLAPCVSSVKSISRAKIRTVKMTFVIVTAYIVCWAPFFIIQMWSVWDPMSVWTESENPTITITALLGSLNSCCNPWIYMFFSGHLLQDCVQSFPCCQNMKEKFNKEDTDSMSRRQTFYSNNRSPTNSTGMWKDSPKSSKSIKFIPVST

Rattus norvegicus [3] = assay: Vasoconstriction in Wistar rat assessed as assessed as decay in vasopressive duration of action at 2 nmol/kg, iv bolus measured over 10 sec interval; assay type: functional
Method in brief: (§2)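 Fasted male Wistar rats (206–340 g) under isoflurane, then thiobutabarbital 150 mg/kg ip, ventilated, 37–38 °C, with carotid pressure and jugular dosing. Dibenamine 1.8 mg/rat iv pretreatment. Sequence: iv boluses (0.5 mL/kg) of heparinized vehicle, then two reference doses of 0.1 nmol/kg, then two test doses; one matches the reference diastolic pressure rise. Relative duration = reference decay rate / test decay rate; mean ± SEM.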

Oxytocin receptor = target: T2, Oxytocin receptor (Homo sapiens, UniProt P30559); assay: Agonist activity at human OT receptor expressed in CHO-K1 cells by luciferase reporter gene assay; assay type: functional, cell-based
T2 sequence (P30559 whole entry): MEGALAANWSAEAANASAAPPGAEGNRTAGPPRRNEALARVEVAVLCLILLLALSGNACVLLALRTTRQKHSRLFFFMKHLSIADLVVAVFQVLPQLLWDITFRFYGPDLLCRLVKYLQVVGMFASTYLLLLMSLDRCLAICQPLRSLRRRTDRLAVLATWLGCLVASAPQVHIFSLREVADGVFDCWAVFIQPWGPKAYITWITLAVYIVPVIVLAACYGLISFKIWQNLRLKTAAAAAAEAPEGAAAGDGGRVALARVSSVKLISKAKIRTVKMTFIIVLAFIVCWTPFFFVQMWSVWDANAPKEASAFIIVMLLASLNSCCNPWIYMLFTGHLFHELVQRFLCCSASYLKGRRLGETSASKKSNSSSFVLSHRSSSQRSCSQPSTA

Homo sapiens [4] = species: Homo sapiens; assay: Selectivity ratio of EC50 for human oxytocin receptor to EC50 for human vasopressin V1a receptor
Vasopressin V2 receptor [5] = target: T3, Vasopressin V2 receptor (Homo sapiens, UniProt P30518); assay: Partial agonist activity at recombinant human vasopressin V2 receptor expressed in HEK293 cells by luciferase reporter gene assay; assay type: functional, cell-based; method in brief: as §1
T3 sequence (P30518 whole entry): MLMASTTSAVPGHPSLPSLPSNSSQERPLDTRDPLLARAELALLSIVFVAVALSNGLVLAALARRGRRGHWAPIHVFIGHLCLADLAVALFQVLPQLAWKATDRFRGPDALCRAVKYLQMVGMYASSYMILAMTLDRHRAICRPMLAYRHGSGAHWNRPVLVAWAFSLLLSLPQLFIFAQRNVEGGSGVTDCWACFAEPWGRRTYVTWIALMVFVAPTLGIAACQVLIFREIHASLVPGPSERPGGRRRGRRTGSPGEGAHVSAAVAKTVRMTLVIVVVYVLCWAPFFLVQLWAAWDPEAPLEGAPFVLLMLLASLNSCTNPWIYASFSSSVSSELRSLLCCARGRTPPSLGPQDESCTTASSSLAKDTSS

[6] = target: Vasopressin V1a/V2 (Homo sapiens) (UniProt P30518+P37288); assay: Selectivity ratio of EC50 for human vasopressin V2 receptor to EC50 for human vasopressin V1a receptor
Vasopressin V1a/V2 (Homo sapiens), sequence (P30518 whole entry, looked up): as the sequence (P30518 whole entry) above
Vasopressin V1a/V2 (Homo sapiens), sequence (P37288 whole entry, looked up): as the sequence (P37288 whole entry, looked up) above

Vasopressin V2 receptor [7] = target: T3, Vasopressin V2 receptor; assay: Agonist activity at recombinant human vasopressin V2 receptor expressed in HEK293 cells by luciferase reporter gene assay; assay type: functional, cell-based; conditions: read-out: EC50
Vasopressin V1a receptor [8] = target: Vasopressin V1a receptor (Rattus norvegicus, UniProt P30560); assay: Agonist activity at recombinant rat vasopressin V1a receptor expressed in HEK293 cells by luciferase reporter gene assay; assay type: functional, cell-based; conditions: read-out: EC50
Vasopressin V1a receptor (Rattus norvegicus, UniProt P30560), sequence (P30560 whole entry): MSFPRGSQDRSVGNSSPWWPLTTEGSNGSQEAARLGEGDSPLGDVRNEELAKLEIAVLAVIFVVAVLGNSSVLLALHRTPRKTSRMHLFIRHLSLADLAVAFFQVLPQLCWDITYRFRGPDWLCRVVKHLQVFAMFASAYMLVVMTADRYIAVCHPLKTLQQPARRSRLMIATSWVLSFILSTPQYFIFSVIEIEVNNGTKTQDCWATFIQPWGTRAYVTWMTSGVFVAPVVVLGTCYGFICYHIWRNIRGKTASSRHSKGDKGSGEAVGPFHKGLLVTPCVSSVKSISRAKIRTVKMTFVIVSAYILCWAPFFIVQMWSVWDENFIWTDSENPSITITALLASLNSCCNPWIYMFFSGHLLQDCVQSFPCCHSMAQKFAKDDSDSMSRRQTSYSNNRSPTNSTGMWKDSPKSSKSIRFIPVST

Vasopressin V1b receptor = target: T4, Vasopressin V1b receptor (Homo sapiens, UniProt P47901); assay: Agonist activity at recombinant human vasopressin V1b receptor expressed in Flp-In-293 cells by luciferase reporter gene assay; assay type: functional, cell-based; conditions: read-out: EC50
T4 sequence (P47901 whole entry): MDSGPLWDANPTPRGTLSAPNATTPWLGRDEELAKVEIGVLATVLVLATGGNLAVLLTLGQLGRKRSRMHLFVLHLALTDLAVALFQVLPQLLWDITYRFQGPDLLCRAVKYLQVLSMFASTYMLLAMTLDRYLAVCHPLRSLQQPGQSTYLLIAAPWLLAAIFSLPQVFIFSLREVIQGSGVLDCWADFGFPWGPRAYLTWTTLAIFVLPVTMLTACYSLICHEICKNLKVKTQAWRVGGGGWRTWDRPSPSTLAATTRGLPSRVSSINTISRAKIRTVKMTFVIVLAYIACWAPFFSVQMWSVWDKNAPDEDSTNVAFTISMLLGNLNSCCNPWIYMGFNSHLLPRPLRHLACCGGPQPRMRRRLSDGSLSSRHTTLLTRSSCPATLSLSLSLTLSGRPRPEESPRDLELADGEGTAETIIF
Method in brief: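 Reporter gene assays in HEK293 cells transiently cotransfected with V1a (human or rat) or human V2 receptor vector plus NFAT-luciferase (V1a) or CRE-luciferase (V2) reporter; V1b in Flp-In-293 stably expressing receptor, OT in CHO-K1 stably expressing receptor, both transiently transfected with NFAT-luciferase. Two days post-transfection, peptides added for 5 h at 37 °C, lysis with luciferin, luminescence read.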

Vasopressin V1a receptor [9] = target: T1, Vasopressin V1a receptor; assay: Agonist activity at recombinant human vasopressin V1a receptor expressed in HEK293 cells by luciferase reporter gene assay; assay type: functional, cell-based; conditions: read-out: EC50
Target sequence in this assay (P37288 whole entry): as the sequence (P37288 whole entry, looked up) above

Rattus norvegicus [10] = assay: Vasoconstriction in Wistar rat assessed as assessed as decay in vasopressive duration of action at 0.6 nmol/kg, iv bolus measured over 10 sec interval; assay type: functional; method in brief: as §2
Rattus norvegicus [11] = assay: Vasoconstriction in Wistar rat assessed as decay in vasopressive duration of action at 1 nmol/kg, iv bolus measured over 10 sec interval; assay type: functional; method in brief: as §2
Rattus norvegicus [12] = assay: Vasoconstriction in Wistar rat assessed as assessed as decay in vasopressive duration of action at 0.1 nmol/kg, iv bolus measured over 10 sec interval; assay type: functional

| Ratio EC50 (Homo sapiens [1]) | Efficacy (Vasopressin V1a receptor [2]) [%] | EC50 (Oxytocin receptor; cho-k1, read-out: EC50) [nM] | EC50 (Oxytocin receptor; read-out: pEC50 (converted)) [nM] | Ratio EC50 (Homo sapiens [4]) | Efficacy (Vasopressin V2 receptor [5]) [%] | Ratio EC50 [6] | EC50 (Vasopressin V2 receptor [7]) [nM] | EC50 (Vasopressin V1a receptor [8]) [nM] | EC50 (Vasopressin V1b receptor) [nM] | EC50 (Vasopressin V1a receptor [9]) [nM] | EC50 (Oxytocin receptor; read-out: EC50) [nM] | SMILES | Time (Rattus norvegicus [3]) [unitless ratio] | Time (Rattus norvegicus [10]) [unitless ratio] | Time (Rattus norvegicus [11]) [unitless ratio] | Time (Rattus norvegicus [12]) [unitless ratio] |
| --- | --- | --- | --- | --- | --- | --- | --- | --- | --- | --- | --- | --- | --- | --- | --- | --- |
| 51 | < 70 | > 10000 | > 10000 | > 11000 | < 70 | 1700 | 1600 | 0.34 | 46 | 0.9 |  | CC[C@H](C)[C@@H]1NC(=O)[C@H](Cc2ccccc2)NC(=O)[C@@H](N)CSSC[C@@H](C(=O)N2CCC[C@H]2C(=O)N[C@@H](CCCN)C(=O)NCC(N)=O)NC(=O)[C@H](CC(N)=O)NC(=O)[C@H](CCCC(N)=O)NC1=O (H-CFI[Aad](NH2)NCP[Orn]G-NH2; disulfide 1-6) | 3.4 |  |  |  |
| 530 |  |  |  | 150 | < 70 | 560 | 390 | 0.32 | 370 | 0.69 | 110 | CC[C@H](C)[C@@H]1NC(=O)[C@H](Cc2cccs2)NC(=O)[C@@H](N)CSSC[C@@H](C(=O)N2CCC[C@H]2C(=O)N[C@@H](CCCNC(C)C)C(=O)NCC(N)=O)NC(=O)[C@H](CC(N)=O)NC(=O)[C@H](CCC(N)=O)NC1=O (H-C[2Thi]IQNCP[Orn(iPr)]G-NH2; disulfide 1-6) |  | 2.7 |  |  |
| 210 |  |  |  | 100 |  | 360 | 950 | 0.62 | 570 | 2.6 | 260 | CC[C@H](C)[C@@H]1NC(=O)[C@H](Cc2ccco2)NC(=O)[C@@H](N)CSSC[C@@H](C(=O)N2CCC[C@H]2C(=O)N[C@@H](CCCNC(C)C)C(=O)NCC(N)=O)NC(=O)[C@H](CC(N)=O)NC(=O)[C@H](CCC(N)=O)NC1=O (H-C[Ala(2-furyl)]IQNCP[Orn(iPr)]G-NH2; disulfide 1-6) |  |  | 1.5 |  |
| 32 |  | > 10000 | > 10000 | > 40000 |  | 3000 | 760 | 2.1 | 8 | 0.25 |  | CC[C@H](C)[C@@H]1NC(=O)[C@H](CC2CCCCC2)NC(=O)[C@@H](N)CSSC[C@@H](C(=O)N2CCC[C@H]2C(=O)N[C@@H](CCN)C(=O)NCC(N)=O)NC(=O)[C@H](CC(N)=O)NC(=O)[C@H](CCC(N)=O)NC1=O (H-C[Cha]IQNCP[Dab]G-NH2; disulfide 1-6) | 3.1 |  |  |  |
|  |  |  |  |  |  |  |  |  | 7.5 |  | 71 | NCCC[C@H](NC(=O)[C@@H]1CCCN1C(=O)[C@@H]1CSSC[C@H](N)C(=O)N[C@@H](Cc2ccc(O)cc2)C(=O)N[C@@H](Cc2ccccc2)C(=O)N[C@@H](CCC(N)=O)C(=O)N[C@@H](CC(N)=O)C(=O)N1)C(=O)NCC(N)=O [ORNIPRESSIN] |  |  |  | 1.1 |
|  |  |  |  |  |  |  |  |  |  |  |  | N=C(N)NCCC[C@H](NC(=O)[C@@H]1CCCN1C(=O)[C@@H]1CSSC[C@H](N)C(=O)N[C@@H](Cc2ccc(O)cc2)C(=O)N[C@@H](Cc2ccccc2)C(=O)N[C@@H](CCC(N)=O)C(=O)N[C@@H](CC(N)=O)C(=O)N1)C(=O)NCC(N)=O [VASOPRESSIN] |  |  |  | 1 |
